# Measurements taken from publication PMC8911528 (Organic & biomolecular chemistry, 2021).
# Assays:
# [1] = target: T1, SF3B subunit of the spliceosome (Homo sapiens, UniProt O75533+Q7RTV0); conditions: cited from earlier work
# human cells = conditions: cited from earlier work
# WI-38 = conditions: human normal fibroblast cell line WI-38; cited from earlier work
# [2] = target: T1, SF3B subunit of the spliceosome; assay: In vitro splicing assay; format: biochemical; conditions: for reduction in splicing inhibitory potency compared to herboxidiene: relative to herboxidiene
# Procedure, shortened: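 Radiolabeled RNA splicing substrate incubated in human cell nuclear extract with a dose range of test compound or DMSO control. RNA resolved by denaturing PAGE and bands quantified by phosphorimaging. Splicing efficiency is mRNA over total substrate RNA, normalised to DMSO. IC50 (half-maximal reduction of splicing versus DMSO) is from nonlinear regression, [inhibitor] vs normalised response, on three independent measurements, with 95% confidence intervals.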
molecule,measurement,setting,value
C6 desmethyl herboxidiene [Compound 8],splicing inhibitory activity,[1],slightly lower splicing inhibitory activity
same,anticancer activity in human cells,human cells,slightly lower
CO[C@H]([C@@H](C)[C@H]1O[C@]1(C)C[C@H](C)/C=C/C=C(\C)[C@H]1O[C@@H](CC(=O)O)CC[C@@H]1C)[C@@H](C)O [herboxidiene],cell cycle arrest,WI-38,induces both G1 and G2/M cell cycle arrest
"C=C1CC[C@H](CC(=O)O)O[C@@H]1/C(C)=C/C=C/[C@@H](C)C[C@@]1(C)O[C@@H]1[C@H](C)[C@@H](OC)[C@@H](C)O [Compound 12, 2-((2R,6S)-6-((S,2E,4E)-7-((2R,3R)-3-((2R,3R,4R)-4-hydroxy-3-methoxypentan-2-yl)-2-methyloxiran-2-yl)-6-methylhepta-2,4-dien-2-yl)-5-methylenetetrahydro-2H-pyran-2-yl)acetic acid]",IC50,[2],400 nM
5(R)-hydroxy herboxidiene [Compound 6],splicing inhibition relative to herboxidiene,[1],slightly lower splicing inhibition than herboxidiene
"CO[C@H]([C@@H](C)[C@H]1O[C@]1(C)C[C@H](C)/C=C/C=C(\C)[C@H]1O[C@@H](CC(=O)O)CCC12CC2)[C@@H](C)O [Compound 14, 2-((4S,6R)-4-((S,2E,4E)-7-((2R,3R)-3-((2R,3R,4R)-4-hydroxy-3-methoxypentan-2-yl)-2-methyloxiran-2-yl)-6-methylhepta-2,4-dien-2-yl)-5-oxaspiro[2.5]octan-6-yl)acetic acid]",IC50,[2],5200 nM
same,loss of splicing inhibitory activity compared to gem-dimethyl derivative,[2]; relative to gem-dimethyl derivative 15,5 fold
"CO[C@H]([C@@H](C)[C@H]1O[C@]1(C)C[C@H](C)/C=C/C=C(\C)[C@H]1O[C@@H](CC(=O)O)CC[C@H]1C)[C@@H](C)O [Compound 13, 2-((2R,5R,6S)-6-((S,2E,4E)-7-((2R,3R)-3-((2R,3R,4R)-4-hydroxy-3-methoxypentan-2-yl)-2-methyloxiran-2-yl)-6-methylhepta-2,4-dien-2-yl)-5-methyltetrahydro-2H-pyran-2-yl)acetic acid]",IC50,[2],2500 nM
same,reduction in splicing inhibitory potency compared to herboxidiene,[2],about 6 fold
"CO[C@H]([C@@H](C)[C@H]1O[C@]1(C)C[C@H](C)/C=C/C=C(\C)[C@H]1O[C@@H](CC(=O)O)CCC1(C)C)[C@@H](C)O [Compound 15, 2-((2R,6S)-6-((S,2E,4E)-7-((2R,3R)-3-((2R,3R,4R)-4-hydroxy-3-methoxypentan-2-yl)-2-methyloxiran-2-yl)-6-methylhepta-2,4-dien-2-yl)-5,5-dimethyltetrahydro-2H-pyran-2-yl)acetic acid]",reduction in splicing inhibitory potency compared to herboxidiene,[2],3 fold
